Test results taken from ChEMBL document CHEMBL2346543, “Triazolopyridazine LRRK2 kinase inhibitors” (Bioorg Med Chem Lett, 2013).
pIC50: −log10 of the molar value. In brackets after ≈: the same amount, converted by molar mass.

How the values were obtained:
[1] = biological target: Leucine-rich repeat serine/threonine-protein kinase 2 (Homo sapiens, UniProt Q5S007); assay: Inhibition of wild type LRRK2 (unknown origin) by TR-FRET assay
Procedure, shortened: (§1)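 HTRF assay with GST-LRRK2 (G2019S or wild type) measuring inhibition of LRRKtide phosphorylation. Biotinylated LRRKtide substrate; detection with Eu(K)-labelled anti-phospho-Moesin antibody plus streptavidin-XL665, read at 620 and 665 nm. Ratio taken as wild-type IC50 over G2019S IC50.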

[2] = biological target: Leucine-rich repeat serine/threonine-protein kinase 2 (Homo sapiens, UniProt Q5S007, G2019S); assay: Inhibition of LRRK2 G2019S mutant (unknown origin) by TR-FRET assay; procedure, shortened: as §1
[3] = Kinetic solubility of the compound in isotonic buffer at pH 7.4; type: physicochemical; settings: read-out: Kinetic_solubility
[4] = species: Homo sapiens; assay: Selectivity ratio of IC50 for wild type LRRK2 (unknown origin) to IC50 for LRRK2 G2019S mutant (unknown origin); procedure, shortened: as §1
[5] = Permeability of the compound; type: ADME; settings: not told; read-out: permeability
[6] = tested on: P-gp; assay: Efflux ratio in P-gp (unknown origin) mediated drug transport; type: ADME; settings: human, not told
[7] = biological target: Macrophage colony-stimulating factor 1 receptor (Homo sapiens) (UniProt P07333); assay: Inhibition of CSF1R (unknown origin) at 1 uM
Procedure, shortened: (§2)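 Single-point panel run by an outside contract lab: inhibition of each of 40 selected kinases measured at 1 µM test compound; percent inhibition reported.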

[8] = biological target: Serine/threonine-protein kinase PLK1 (Homo sapiens) (UniProt P53350); assay: Inhibition of PLK1 (unknown origin) at 1 uM; procedure, shortened: as §2
[9] = species: Homo sapiens; assay: Inhibition of MAPK (unknown origin) at 1 uM; procedure, shortened: as §2
[10] = biological target: Tyrosine-protein kinase JAK1 (Homo sapiens) (UniProt P23458); assay: Inhibition of Jak1 (unknown origin) at 1 uM; procedure, shortened: as §2
[11] = biological target: Receptor-type tyrosine-protein kinase FLT3 (Homo sapiens) (UniProt P36888); assay: Inhibition of Flt3 (unknown origin) at 1 uM; procedure, shortened: as §2
[12] = biological target: RAC-alpha serine/threonine-protein kinase (Homo sapiens) (UniProt P31749); assay: Inhibition of Akt1 (unknown origin) at 1 uM; procedure, shortened: as §2
[13] = biological target: Cyclin-dependent kinase 1/cyclin B1 (Homo sapiens) (UniProt P06493+P14635); assay: Inhibition of CDK1/Cyclin B (unknown origin) at 1 uM; type: protein-complex assay; procedure, shortened: as §2
[14] = biological target: Glycogen synthase kinase-3 beta (Homo sapiens) (UniProt P49841); assay: Inhibition of GSK3beta (unknown origin) at 1 uM; procedure, shortened: as §2
[15] = tested on: Liver microsomes; assay: Metabolic stability in rat liver microsomes after 30 mins; type: ADME, Microsome; settings: 0.5 h
Procedure, shortened: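 Compound incubated with NADPH-supplemented rat liver microsomes at 37 °C for 30 min; parent consumption and sulfoxide/sulfone metabolite formation monitored.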

[16] = biological target: Cyclin-dependent kinase 5/CDK5 activator 1 (Homo sapiens) (UniProt Q00535+Q15078); assay: Inhibition of CDK5/p25 (unknown origin) at 1 uM; type: protein-complex assay; procedure, shortened: as §2
[17] = biological target: Tyrosine-protein kinase ABL1 (Homo sapiens) (UniProt P00519); assay: Inhibition of Abl1 (unknown origin) at 1 uM; procedure, shortened: as §2
[18] = biological target: Phosphatidylinositol 4,5-bisphosphate 3-kinase catalytic subunit alpha isoform (Homo sapiens) (UniProt P42336); assay: Inhibition of PIK3CA (unknown origin) at 1 uM; procedure, shortened: as §2
[19] = biological target: Dual specificity protein kinase TTK (Homo sapiens) (UniProt P33981); assay: Inhibition of Ttk (unknown origin) at 1 uM; procedure, shortened: as §2
[20] = biological target: Serine/threonine-protein kinase Chk1 (Homo sapiens) (UniProt O14757); assay: Inhibition of Chek1 (unknown origin) at 1 uM; procedure, shortened: as §2
[21] = biological target: Tyrosine-protein kinase SYK (Homo sapiens) (UniProt P43405); assay: Inhibition of Syk (unknown origin) at 1 uM; procedure, shortened: as §2
[22] = biological target: Aurora kinase A (Homo sapiens) (UniProt O14965); assay: Inhibition of Aurora A (unknown origin) at 1 uM; procedure, shortened: as §2
[23] = biological target: Receptor tyrosine-protein kinase erbB-4 (Homo sapiens) (UniProt Q15303); assay: Inhibition of ErbB4 (unknown origin) at 1 uM; procedure, shortened: as §2
[24] = biological target: Platelet-derived growth factor receptor alpha (Homo sapiens) (UniProt P16234); assay: Inhibition of PDGFRalpha (unknown origin) at 1 uM; procedure, shortened: as §2
[25] = biological target: RAF proto-oncogene serine/threonine-protein kinase (Homo sapiens) (UniProt P04049); assay: Inhibition of Raf1 (unknown origin) at 1 uM; procedure, shortened: as §2
[26] = tested on: Liver microsomes; assay: Metabolic stability in human liver microsomes; type: ADME, Microsome
[27] = biological target: Proto-oncogene tyrosine-protein kinase receptor Ret (Homo sapiens) (UniProt P07949); assay: Inhibition of Ret (unknown origin) at 1 uM; procedure, shortened: as §2
Sequence of Proto-oncogene tyrosine-protein kinase receptor Ret (Homo sapiens) (P07949 whole entry): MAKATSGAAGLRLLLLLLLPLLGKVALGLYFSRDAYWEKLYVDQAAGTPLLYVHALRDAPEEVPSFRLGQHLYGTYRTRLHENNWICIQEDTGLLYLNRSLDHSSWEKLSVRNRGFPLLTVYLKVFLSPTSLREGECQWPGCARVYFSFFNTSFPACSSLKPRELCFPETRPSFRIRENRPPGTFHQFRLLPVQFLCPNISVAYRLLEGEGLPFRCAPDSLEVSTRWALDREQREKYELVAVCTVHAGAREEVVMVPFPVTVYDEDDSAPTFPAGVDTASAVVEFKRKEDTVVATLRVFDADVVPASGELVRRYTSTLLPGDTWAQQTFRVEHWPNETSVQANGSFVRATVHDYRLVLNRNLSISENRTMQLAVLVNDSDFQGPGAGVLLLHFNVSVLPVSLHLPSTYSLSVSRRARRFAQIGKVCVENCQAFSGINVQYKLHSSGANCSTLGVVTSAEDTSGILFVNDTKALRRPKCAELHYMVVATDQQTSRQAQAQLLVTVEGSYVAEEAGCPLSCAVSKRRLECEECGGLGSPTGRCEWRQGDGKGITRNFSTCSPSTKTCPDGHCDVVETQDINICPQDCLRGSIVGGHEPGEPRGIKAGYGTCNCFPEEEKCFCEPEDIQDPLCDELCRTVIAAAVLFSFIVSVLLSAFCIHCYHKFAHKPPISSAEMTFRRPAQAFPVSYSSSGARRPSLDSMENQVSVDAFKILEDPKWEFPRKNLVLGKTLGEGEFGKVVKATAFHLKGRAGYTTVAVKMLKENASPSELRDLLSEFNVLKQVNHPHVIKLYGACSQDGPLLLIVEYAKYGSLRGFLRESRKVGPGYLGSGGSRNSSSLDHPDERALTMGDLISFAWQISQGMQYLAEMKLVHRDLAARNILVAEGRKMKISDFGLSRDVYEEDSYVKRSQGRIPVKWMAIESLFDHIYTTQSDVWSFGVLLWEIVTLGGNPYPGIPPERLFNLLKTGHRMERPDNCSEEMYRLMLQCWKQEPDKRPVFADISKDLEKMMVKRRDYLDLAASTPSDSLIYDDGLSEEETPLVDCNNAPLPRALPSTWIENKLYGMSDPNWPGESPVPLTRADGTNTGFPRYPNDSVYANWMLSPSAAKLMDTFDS

Sequence of Leucine-rich repeat serine/threonine-protein kinase 2 (Homo sapiens, UniProt Q5S007, G2019S) (Q5S007 whole entry G2019S): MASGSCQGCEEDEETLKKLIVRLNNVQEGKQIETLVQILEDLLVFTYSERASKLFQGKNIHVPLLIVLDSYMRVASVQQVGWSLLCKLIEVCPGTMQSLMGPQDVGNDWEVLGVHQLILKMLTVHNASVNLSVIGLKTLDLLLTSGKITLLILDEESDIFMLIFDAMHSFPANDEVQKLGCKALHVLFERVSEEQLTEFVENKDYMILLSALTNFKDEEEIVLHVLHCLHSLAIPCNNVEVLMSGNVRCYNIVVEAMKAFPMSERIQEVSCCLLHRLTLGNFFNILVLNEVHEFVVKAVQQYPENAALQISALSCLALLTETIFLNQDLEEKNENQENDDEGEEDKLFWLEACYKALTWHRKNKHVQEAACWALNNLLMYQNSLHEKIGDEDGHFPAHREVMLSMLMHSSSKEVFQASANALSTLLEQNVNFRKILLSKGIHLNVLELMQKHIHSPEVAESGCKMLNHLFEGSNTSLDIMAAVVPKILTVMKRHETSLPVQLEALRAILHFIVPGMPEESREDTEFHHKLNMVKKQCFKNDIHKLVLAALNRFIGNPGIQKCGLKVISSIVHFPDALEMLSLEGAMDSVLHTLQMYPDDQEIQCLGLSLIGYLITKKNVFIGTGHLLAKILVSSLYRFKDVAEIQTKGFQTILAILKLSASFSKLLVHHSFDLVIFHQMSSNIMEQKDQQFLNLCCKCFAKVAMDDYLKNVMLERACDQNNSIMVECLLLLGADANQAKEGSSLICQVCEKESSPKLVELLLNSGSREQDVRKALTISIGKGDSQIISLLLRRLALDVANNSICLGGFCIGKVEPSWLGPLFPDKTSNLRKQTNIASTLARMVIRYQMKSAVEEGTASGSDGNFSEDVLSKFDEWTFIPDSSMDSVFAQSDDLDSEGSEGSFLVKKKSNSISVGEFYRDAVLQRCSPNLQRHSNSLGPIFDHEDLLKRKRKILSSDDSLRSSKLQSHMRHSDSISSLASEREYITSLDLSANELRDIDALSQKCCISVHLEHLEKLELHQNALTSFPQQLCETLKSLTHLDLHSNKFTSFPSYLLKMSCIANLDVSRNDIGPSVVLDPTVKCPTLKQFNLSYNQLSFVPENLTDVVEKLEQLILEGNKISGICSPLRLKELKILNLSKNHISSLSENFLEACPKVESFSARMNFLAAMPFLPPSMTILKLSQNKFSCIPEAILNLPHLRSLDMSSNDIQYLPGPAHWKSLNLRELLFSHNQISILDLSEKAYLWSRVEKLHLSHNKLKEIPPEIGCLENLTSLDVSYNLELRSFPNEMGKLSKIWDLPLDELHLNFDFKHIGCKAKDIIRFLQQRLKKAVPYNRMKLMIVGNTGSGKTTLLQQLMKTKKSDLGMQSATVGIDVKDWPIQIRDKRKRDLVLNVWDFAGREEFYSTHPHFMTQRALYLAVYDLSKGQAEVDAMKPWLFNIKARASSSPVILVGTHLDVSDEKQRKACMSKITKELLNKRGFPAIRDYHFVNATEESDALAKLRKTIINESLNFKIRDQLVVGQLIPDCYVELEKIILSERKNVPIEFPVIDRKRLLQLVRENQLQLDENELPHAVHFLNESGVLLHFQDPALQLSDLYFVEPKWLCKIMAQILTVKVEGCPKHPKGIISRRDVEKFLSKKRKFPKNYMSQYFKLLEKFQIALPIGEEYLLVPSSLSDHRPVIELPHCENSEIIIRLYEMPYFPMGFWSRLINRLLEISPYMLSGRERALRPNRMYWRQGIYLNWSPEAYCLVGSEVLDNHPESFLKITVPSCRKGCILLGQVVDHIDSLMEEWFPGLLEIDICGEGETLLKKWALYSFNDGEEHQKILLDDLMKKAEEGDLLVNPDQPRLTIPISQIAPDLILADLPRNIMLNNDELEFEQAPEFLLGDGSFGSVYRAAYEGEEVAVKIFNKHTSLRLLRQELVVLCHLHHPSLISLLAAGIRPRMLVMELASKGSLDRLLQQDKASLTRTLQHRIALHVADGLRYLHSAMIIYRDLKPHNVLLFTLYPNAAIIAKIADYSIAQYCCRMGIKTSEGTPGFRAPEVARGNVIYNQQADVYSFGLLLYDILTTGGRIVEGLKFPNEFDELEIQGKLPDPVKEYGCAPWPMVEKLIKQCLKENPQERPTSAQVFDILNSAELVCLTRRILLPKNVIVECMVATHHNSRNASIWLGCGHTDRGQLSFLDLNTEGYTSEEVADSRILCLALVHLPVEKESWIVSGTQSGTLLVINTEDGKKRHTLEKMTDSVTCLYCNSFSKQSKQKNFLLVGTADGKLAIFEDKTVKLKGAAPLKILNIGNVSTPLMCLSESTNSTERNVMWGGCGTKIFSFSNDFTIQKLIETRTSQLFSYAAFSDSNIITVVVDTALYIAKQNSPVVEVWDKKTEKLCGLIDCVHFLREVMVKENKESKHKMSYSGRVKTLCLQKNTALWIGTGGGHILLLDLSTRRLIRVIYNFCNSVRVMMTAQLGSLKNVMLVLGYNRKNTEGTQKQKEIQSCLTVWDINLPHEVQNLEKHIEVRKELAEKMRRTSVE
Sequence of Leucine-rich repeat serine/threonine-protein kinase 2 (Homo sapiens, UniProt Q5S007) (Q5S007 whole entry): as the sequence (Q5S007 whole entry G2019S) above, with S2019G counted along it
Sequence of Receptor-type tyrosine-protein kinase FLT3 (Homo sapiens) (P36888 whole entry): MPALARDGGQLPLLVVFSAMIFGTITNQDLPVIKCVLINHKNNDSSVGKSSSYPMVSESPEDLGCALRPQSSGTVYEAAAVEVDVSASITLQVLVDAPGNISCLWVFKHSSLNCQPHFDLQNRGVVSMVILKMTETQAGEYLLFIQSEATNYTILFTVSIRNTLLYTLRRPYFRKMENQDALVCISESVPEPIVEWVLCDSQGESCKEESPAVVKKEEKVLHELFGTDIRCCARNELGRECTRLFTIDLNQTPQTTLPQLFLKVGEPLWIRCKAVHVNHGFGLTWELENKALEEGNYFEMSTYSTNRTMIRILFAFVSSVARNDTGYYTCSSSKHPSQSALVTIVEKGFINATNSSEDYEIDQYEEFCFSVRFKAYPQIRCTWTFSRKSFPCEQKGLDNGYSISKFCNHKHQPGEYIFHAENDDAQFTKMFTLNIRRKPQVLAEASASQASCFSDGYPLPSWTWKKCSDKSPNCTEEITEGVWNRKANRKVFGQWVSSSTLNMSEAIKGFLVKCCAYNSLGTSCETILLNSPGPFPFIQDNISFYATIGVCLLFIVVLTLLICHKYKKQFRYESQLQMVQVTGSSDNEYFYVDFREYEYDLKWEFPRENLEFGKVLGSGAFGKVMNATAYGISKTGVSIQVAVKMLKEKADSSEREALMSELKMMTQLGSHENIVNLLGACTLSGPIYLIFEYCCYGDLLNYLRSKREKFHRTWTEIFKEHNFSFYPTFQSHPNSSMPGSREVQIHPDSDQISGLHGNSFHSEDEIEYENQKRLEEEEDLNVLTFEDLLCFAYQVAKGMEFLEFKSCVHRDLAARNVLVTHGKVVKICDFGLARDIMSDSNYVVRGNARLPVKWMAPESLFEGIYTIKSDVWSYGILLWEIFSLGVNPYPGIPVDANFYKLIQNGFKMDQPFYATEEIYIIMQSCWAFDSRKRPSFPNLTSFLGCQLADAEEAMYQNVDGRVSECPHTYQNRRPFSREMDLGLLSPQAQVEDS
Sequence of Glycogen synthase kinase-3 beta (Homo sapiens) (P49841 whole entry, looked up): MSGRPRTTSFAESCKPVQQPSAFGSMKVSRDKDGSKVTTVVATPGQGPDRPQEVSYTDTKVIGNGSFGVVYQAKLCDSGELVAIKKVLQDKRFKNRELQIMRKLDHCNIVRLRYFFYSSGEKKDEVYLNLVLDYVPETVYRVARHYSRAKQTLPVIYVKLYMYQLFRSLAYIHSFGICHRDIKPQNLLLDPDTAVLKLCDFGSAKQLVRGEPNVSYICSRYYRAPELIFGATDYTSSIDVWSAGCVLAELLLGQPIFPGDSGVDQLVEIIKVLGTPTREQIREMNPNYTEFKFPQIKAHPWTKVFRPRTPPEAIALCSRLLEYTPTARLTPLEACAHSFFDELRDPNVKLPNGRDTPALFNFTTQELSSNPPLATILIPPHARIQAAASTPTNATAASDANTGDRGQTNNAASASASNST

SMILES: COC(=O)C(C)Sc1ccc2nnc(-c3cccs3)n2n1 (configuration not stated)
- pIC50 [1]: 6.27
- pIC50 [2]: 6.70
- solubility kinetic [3]: 72 µM (≈ 23.1 µg/mL)
- Ratio IC50 [4]: 2.7
- Papp [5]: 28 ×10⁻⁶ cm/s
- efflux ratio [6]: 0.8

SMILES: FC(F)(F)c1cccc(Sc2ccc3nnc(-c4ccccc4)n3n2)c1
- inhibition [7]: < 18%
- inhibition [8]: < 18%
- inhibition [9]: < 18%
- inhibition [10]: < 18%
- inhibition [11]: < 18%
- pIC50 [1]: 6.62
- inhibition [12]: < 18%
- inhibition [13]: < 18%
- inhibition [14]: < 18%
- Stability [15]: Unstable
- pIC50 [2]: 7.30
- inhibition [16]: < 18%
- inhibition [17]: < 18%
- inhibition [18]: < 18%
- inhibition [19]: < 18%
- inhibition [20]: < 18%
- inhibition [21]: < 18%
- solubility kinetic [3]: 9 µM (≈ 3.35 µg/mL)
- inhibition [22]: < 18%
- Ratio IC50 [4]: 4.8
- inhibition [23]: < 18%
- inhibition [24]: < 18%
- inhibition [25]: < 18%
- Papp [5]: 2.1 ×10⁻⁶ cm/s
- Stability [26]: Stable
- inhibition [27]: < 18%
